# This excerpt belongs to a sample that is enriched for hits.
# T cell HTS = T cell immune modulators affecting CD8 T cell-vesicle binding. 2C CD8+ T cell-vesicle binding, flow cytometry; stronger effect = lower value. response (vesicle binding), % at 7 µM. hit rate 0.068% among 330,000. AID 2052;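 active = response, share of CD8 T cells binding vesicles, and their 90th percentile fluorescence all below set limits, cut at about 80% in these data, passing the limit was not always enough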;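 also: values below 100% mean blocked vesicle binding to the CD8+ T cells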
#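 Also added: QL9-peptide-loaded Drosophila micro-vesicles bearing Ld, ICAM-1 and B7-1; Test system: purified 2C TCR transgenic mouse naive CD8+ T cells; Measured by: cytometric PE anti-B7-1 and Alexa647 anti-CD8 signals after 1% paraformaldehyde fixation; Timing: binding step 1.5 h, 37 °C, antibody labelling 20 min, ice.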
# Glyco luc inh = N-linked glycosylation inhibition | D54 ERlucT glycosylation luciferase reporter, 24 h; percent of 100 nM tunicamycin response | reporter increase, % at 12.5 µM | hit rate 0.23% among 360,000;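 active = mean luciferase reporter signal, scaled so untreated is 0 and the glycosylation-blocking control 100, at or above a set limit in every replicate; inconclusive = mean reaches the limit but not every replicate does; inactive = mean below the limit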;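 also: luciferase carries N-glycosylation sites so blocking glycosylation raises the light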
# ALR inh = inhibitors of human sulfhydryl oxidase ALR | P55789 | purified ALR, DTT oxidation, H2O2 HRP-luminol luminescence | inhibition, % (no concentration beside the values) | hit rate 3.8% among 290,000 | AID 485317;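 active = mean replicate inhibition above about 79%, with every replicate also reaching it, limit read from the data; inconclusive = only one of the two criteria met; inactive = mean below limit and not every replicate reaching it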
# Target sequence (P55789 whole entry, looked up): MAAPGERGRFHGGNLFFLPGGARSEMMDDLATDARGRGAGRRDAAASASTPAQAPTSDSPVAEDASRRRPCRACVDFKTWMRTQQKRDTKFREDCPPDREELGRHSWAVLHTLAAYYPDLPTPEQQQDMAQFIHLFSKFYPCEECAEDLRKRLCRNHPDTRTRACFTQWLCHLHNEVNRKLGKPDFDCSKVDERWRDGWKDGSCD
# Numbers stand for hits; – = inactive; ? = inconclusive; · = no result given; ! = not active in a repeat.
SMILES,T cell HTS,Glyco luc inh,ALR inh
Cc1ccc(C2=CSC3=NCCN23)c(C)c1,–,–,–
Cc1ccc(C(=O)N[C@H](C(=O)NC2CCCCC2)C(C)C)cc1,–,–,·
Cc1ccc(Nc2[nH]c(=O)c3ccccc3c2C(=O)c2ccccc2)cc1,–,·,–
O=[N+]([O-])c1c(Nc2ccccc2O)cc(N2CCOCC2)c2nonc12,–,–,–
S=c1[nH]nc(-c2ccc(Cl)cc2)n1-c1ccc2c(c1)OCCO2,–,–,–
COc1cc(/C=C/C(=O)OC2CC3CCC2(C)C3(C)C)ccc1O (configuration not stated),–,–,?
Cc1ccc(Cl)cc1N1CCN(C(=O)c2cn(C)c(=O)c3c2c2ccccc2n3C)CC1,–,–,·
C[C@H](CO)N1C[C@H](C)[C@@H](CN(C)Cc2ccncc2)Oc2c(cccc2N(C)C)C1=O,–,–,–
CCN(CC)S(=O)(=O)c1cc(NC(=O)Cc2ccc(S(=O)(=O)N3CCOCC3)s2)ccc1Cl,·,–,·
Cc1ccc(C(=O)NNC(=S)NC(=O)c2ccc(Cl)cc2)cc1,–,–,–
CCN(CC)c1ccc(SS(=O)(=O)O)cc1,–,–,99.2!
COc1ccc(-c2[nH]c(-c3ccc(C)cc3)nc2SCC(=O)NCc2ccco2)cc1OC,–,–,–
O=C(CSc1nnc(CNC(=O)c2ccccc2F)o1)Nc1ccc2c(c1)OCO2,–,–,98.9
O=C(NC(=S)Nc1nc2c(s1)CCCC2)c1ccccc1,–,–,·
COc1cc(C(=O)Nc2ccncc2)c([N+](=O)[O-])cc1OC,–,–,–
N#CCC(CNc1ncc(C(F)(F)F)cc1Cl)OC(=O)c1ccc(Cl)cc1Cl (configuration not stated),–,30,–
COc1ccc(C(=O)NCC(c2cccnc2)N2CCN(c3ccccc3)CC2)cc1OC (configuration not stated),–,–,98
Cc1cc(NC(=O)Nc2cc(F)ccc2F)no1,–,–,–
O=C(Nc1ccc(F)cc1)C1CCCN1S(=O)(=O)c1ccc(Br)cc1 (configuration not stated),–,–,–
O=C1c2ccccc2C(Nc2ccc3c(c2)OCO3)N1Cc1ccco1 (configuration not stated),–,–,99
O=C(Nc1ccc(N2CCOCC2)cc1N1CCOCC1)c1cccs1,–,–,78
CSCCCNC(=S)Nc1ccc(N2CCOCC2)cc1N1CCOCC1,–,–,96
COc1cccc(-c2nc(CS(=O)CC(=O)NCc3ccccc3Cl)c(C)o2)c1 (configuration not stated),–,–,99.1
CCN1CCN(C(c2cccs2)C(C)NC(=O)C(=O)N2CCCCC2)CC1 (configuration not stated),–,–,–
CCOc1cc(/C=N/NC(=O)CCc2n[nH]c(=O)[nH]c2=O)ccc1O,–,–,99
SMILES,T cell HTS,Glyco luc inh,ALR inh
C[C@H](C(=O)CC(=O)OC(C)(C)C)[C@H](O)c1ccccc1,–,–,–
CCOc1ccc(C=NNc2ccc(S(=O)(=O)Nc3ccccc3C(=O)O)cc2[N+](=O)[O-])cc1OC,–,–,·
O=C(NCc1cccc(OC(F)(F)F)c1)C1CCC(=O)N(Cc2cccc(F)c2)C1 (configuration not stated),–,–,–
COc1cc(OC)cc(C(=O)N2CCN(S(=O)(=O)c3ccc(Cl)s3)CC2)c1,–,–,·
CNC(=O)c1c(NC(=O)c2cccc(C)c2)sc2c1CCC2,–,–,95
CC1CN(C(=O)c2ccc(COc3ccc(C(C)C)cc3)o2)CC(C)O1 (configuration not stated),–,–,–
COc1ccccc1N1CCN(C(c2cccs2)C(C)NC(=O)C(=O)N2CCCCC2)CC1 (configuration not stated),–,–,–
C=CCOc1ccc(/C=C\c2nc(O)c([N+](=O)[O-])c(=O)[nH]2)cc1OCC,–,–,97
Cc1nc(C)c(-c2ccc(SCC(=O)Nc3ccc(C)c(Cl)c3)nn2)s1,–,–,–
Cc1ccccc1-c1nc(CS(=O)CC(=O)NCCc2ccc(Cl)cc2)c(C)o1 (configuration not stated),–,–,98
O=C(O)c1cccc(S(=O)(=O)Nc2cccc(S(=O)(=O)Nc3ccc(Br)cc3)c2)c1,·,–,·
CCOc1ccc(NC(=O)NNC(=O)C(C)Oc2ccccc2OC)cc1 (configuration not stated),–,–,–
CCN(CC)c1ccc(CN(C(=O)c2cc(OC)c(OC)c(OC)c2)C2CCS(=O)(=O)C2)cc1 (configuration not stated),–,–,94
Oc1ccc(-c2n[nH]c(=S)n2Cc2ccccc2)cc1,–,–,97
O=C(CCc1ccc(O)c(O)c1)NNC(=S)Nc1ccc(Br)cc1Cl,–,–,99
CCNC(=S)NNc1nc(N2CCOCC2)nc(N2CCOCC2)n1,–,–,–
O=C(Nc1ccccc1)OCCOc1ccc(Cl)cc1Cl,·,–,·
COc1ccc(NCc2ccc(OC)c(Cn3ccnc3)c2)c(OC)c1,–,–,98.9
CCN(Cc1ccccc1)S(=O)(=O)c1ccc(C(=O)N(CCCN(C)C)c2nc3c(C)c(C)ccc3s2)cc1,–,–,–
Cc1ccc2c(c1)CCCN2CC(=O)N(C)c1c(N)n(Cc2ccccc2)c(=O)[nH]c1=O,–,–,91
Cc1ccc2oc(C(=O)NCc3ncc(C)[nH]3)c(C)c2c1,–,29,–
COCCNC(=O)C1(C)CCCN(C(=O)c2cc(C)oc2C)C1 (configuration not stated),·,–,·
Cc1snc(S(=O)(=O)/C(C#N)=N/Nc2cccc(C(F)(F)F)c2)c1C#N,–,–,·
CC1CCCN(C(=O)C2COc3ccccc3O2)C1 (configuration not stated),–,–,–
CCCN(CC(=O)Nc1ccccc1C)C(=O)c1ccc(C2SCCS2)cc1,–,–,–
SMILES,T cell HTS,Glyco luc inh,ALR inh
CC(=O)c1c(C)oc(C)c1CSCc1ccc(C(=O)O)o1,–,·,97
COc1cccc(N2CCN(C(=O)C3CCN(C(=O)Nc4ccccc4)CC3)CC2)c1,·,–,·
COCCN1CCN(C(=O)c2ccc3oc(CCc4ccccc4)nc3c2)CC1,–,–,–
Cc1ccc(N2C(=O)CC(Cc3ccc(Cl)cc3)C2=O)cc1 (configuration not stated),–,–,–
CCN(CC)S(=O)(=O)c1ccc(NC(=O)COC(=O)c2ccc(-n3nc(C)cc3C)cc2)cc1,–,–,–
CCOC(=O)c1c(C)[nH]c(C)c1S(=O)(=O)N(C)CC(=O)N1CCN(c2ccc(OC)cc2)CC1,–,–,–
CCOc1ccc2nc(Cl)c(/C=C/C(=O)c3ccco3)cc2c1,–,–,–
CCc1ccccc1NC1=CC(=O)CC(C)(C)C1,–,–,–
C=CCn1c(=O)/c(=C/c2ccsc2)s/c1=C(\C#N)C(=O)NCCN1CCOCC1,·,–,·
COc1ccccc1/C=C/C(=O)NCC(=O)N/N=C/c1ccccc1,–,–,–
COc1cc(-c2noc(C)c2C#Cc2ccc(N)cc2)cc(OC)c1OC,–,–,–
O=C(Nc1cccc(F)c1)C1CCCN(S(=O)(=O)c2cnc[nH]2)C1 (configuration not stated),–,–,–
CCOC(=O)c1c(C)[nH]c(C(=O)N2CCN(c3ccc(OC)cc3)CC2)c1C,–,–,98
Cc1ccccc1CC1(CO)CCCN(C(=O)CCN2CCCO2)C1 (configuration not stated),–,–,–
N#C/C(=C\c1cc(Cl)c(OCc2ccc(Cl)cc2)c(Cl)c1)C(N)=O,–,·,–

# Screens as filed in PubChem.
